In the library only some 2.6% were active in any assay of this set; here they are far more common.
Vif inh – HIV Vif self-association inhibitors, primary screen, imaging, HEK293T, single point; inhibition, % at 7.49 µM; 340,000 compounds, 0.35% hits; HEK293T cells, Vif self-association by quenched fluorescence, 24 h; in the data active means inhibition above about 50%, passing the limit was not always enough; inconclusive means no clear call, values can overlap the other calls; inactive means below about 31%
FN deposit inh – inhibitors of fibronectin matrix deposition, primary screen, AH1F cells, Alexa488-fibronectin fluorescence, plate reader | inhibition, % at 12.6 µM | AID 743247, 2014 | AH1F fibroblasts, overnight | 350,000 compounds, 0.086% hits;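 active means mean inhibition across replicates of 30% or more, regardless of how many single replicates reach that level; inconclusive means mean under 30% yet at least half of replicates reach 30%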
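Material – AH1F fibroblast monolayer, labelled fibronectin deposition · Reagent – labelled fibronectin 24 nM · Timing – 1 h adhesion, overnight exposure · Measured by – fluorescence at 485 nm excitation, 525 nm emission · Read-out – inhibition of fibronectin deposition signal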
miR-122 sensor – miR-122 Renilla sensor signal increase in Huh7, primary screen, miR-122 inhibitor project, cell-based, single point, plate reader; Huh7 miR-122 Renilla luciferase sensor, 48 h; neutral wells = 0, positive control = 100; activation (reporter increase), % at 12.5 µM; 340,000 compounds, 0.3% hits; AID 602342, 2012;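 active means mean replicate activation score at least 90 and every replicate individually at or above 90; inconclusive means only one of the two criteria met; inactive means neither criterion met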;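 further: higher luciferase means less miR-122 activity so hits act as miR-122 inhibitors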
S100A4 inh HTS – inhibitors of S100A4-myosin IIA peptide binding, primary screen, biochemical, fluorescence polarization, TAMRA-MyoIIA peptide; inhibition, % at 10.7 µM; 360,000 compounds, 0.14% hits; Protein S100-A4 (Homo sapiens), P26447;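 active means mean inhibition of at least 70% across replicates, with every replicate also reaching that level; inconclusive means mean inhibition reaches 70% but some replicates fall short; inactive means mean inhibition below 70%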
Target sequence (P26447 whole entry, looked up): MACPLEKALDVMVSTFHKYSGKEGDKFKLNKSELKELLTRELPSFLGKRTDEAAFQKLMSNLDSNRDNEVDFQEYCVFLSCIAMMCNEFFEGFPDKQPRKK
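Material: S100A4 monomer protein / Buffer or medium: 50 mM HEPES pH 7.2, 10 mM CaCl2, 100 mM KCl / Times: 5 min incubation before reading / Benchmarks: neutral control DMSO, positive control TFP / Reagent: labelled myosin peptide probe, 5 nM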
HIV Env fusion – inhibitors of HIV-1 Env-driven cell-cell fusion, primary screen, HeLa-JRFL effector, CEM21 target cells, luciferase; 360,000 compounds, 1.1% hits; inhibition, % at 12.3 µM; AID 651610, 2012;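 active means mean replicate inhibition score of at least 50 and every replicate individually at or above 50; inconclusive means only one of the two criteria met; inactive means mean below 50 and not all replicates reaching 50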
rRNA inh HTS – reduced GFP signal of wild-type E. coli, primary screen, bacterial rRNA inhibitor project, GFP/RFP fluorescence, OD600, single point; E. coli WT GFP vs humanized-ribosome RFP mutants, 24 h; stronger effect = lower value; DMSO median 0, no signal -100; GFP signal change (wild-type ribosome), % (no concentration beside the values); 350,000 compounds, 1.6% hits; AID 720706, 2013;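 active means significant combined selectivity score with lowered wild-type GFP, culture density cut under 30%, mutant RFP and density less affected; inactive means any of these conditions unmet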
Each line names hits and unclear results; the compound was inactive in the other large screens; ! = not confirmed by another sample; [ ] = another dose, or the depositor's remark.

C[C@H]1CN([C@@H](C)CO)S(=O)(=O)c2ccc(Br)cc2O[C@H]1CN(C)Cc1ccc(F)cc1	HIV Env fusion 70.9[16.7 µM] (no result: Vif inh)
C/C=C/c1ccc2c(c1)O[C@H](CN(C)C(=O)Nc1cc(F)ccc1F)[C@H](C)CN([C@H](C)CO)S2(=O)=O	none (no result: Vif inh, FN deposit inh)
O=C1C=CC(=O)N1Cc1ccncc1	none
O=C(C[C@H]1C=C[C@H](NC(=O)CC2CC2)[C@H](CO)O1)NCc1ccccc1	none (no result: Vif inh, FN deposit inh, miR-122 sensor, HIV Env fusion)
CC(C)(C)NC(=O)CC(CC(=O)O)c1ccccc1 (stereo unspecified)	none (no result: miR-122 sensor)
FC(F)(F)c1cccc(NC(=S)Nc2cccc(NC(=S)Nc3cccc(C(F)(F)F)c3)n2)c1	rRNA inh HTS -45.5
CC(/C=C1\SC(=S)N(C(C(=O)O)c2ccccc2)C1=O)=C\c1ccccc1 (stereo unspecified)	rRNA inh HTS -27 (no result: miR-122 sensor)
COc1ccc2c3c([nH]c2c1)[C@@H](CO)N(C(=O)C1CCC1)CC31CCN(S(C)(=O)=O)CC1	none (no result: Vif inh, FN deposit inh, miR-122 sensor, HIV Env fusion)
CCC1=Nc2cc(C(=O)NCc3cccnc3)ccc2Sc2ccc(C)cc21	Vif inh inconclusive, rRNA inh HTS -22 (no result: miR-122 sensor)
CC(C)Cc1ccc(/C=C/C(=O)N2CCCCC2)cc1	none (no result: miR-122 sensor)
N#Cc1c(SCc2ccc(Cl)cc2)sc(C(=O)c2ccccc2)c1N	none (no result: FN deposit inh, S100A4 inh HTS, HIV Env fusion, rRNA inh HTS)
O=S(=O)(Nc1cccc(-n2cnnn2)c1)c1cc(Br)ccc1Br	miR-122 sensor 108
Cn1c(SCC(=O)N2CCOCC2)nnc1-c1ccncc1	none (no result: miR-122 sensor)
CCOc1ccc(N(C)S(=O)(=O)c2ccc(C)c(C(=O)OCC(=O)c3c[nH]c4ccccc34)c2)cc1	HIV Env fusion 58 (no result: miR-122 sensor)
Cc1noc(C)c1NC(=O)N(C)C[C@H]1OCCCC[C@@H](C)Oc2ccc(NC(=O)Nc3cccc4ccccc34)cc2C(=O)N([C@@H](C)CO)C[C@H]1C	rRNA inh HTS -15 (no result: Vif inh, FN deposit inh, S100A4 inh HTS)
CCC1=NN(C(=O)C(=O)Nc2ccc(OC)cc2)C(O)(C(F)(F)F)C1 (stereo unspecified)	rRNA inh HTS -22.7 (no result: FN deposit inh, HIV Env fusion)
CCOc1cc(-c2cc(-c3ccc(C)cc3)nc(N)c2C#N)ccc1O	none (no result: S100A4 inh HTS, rRNA inh HTS)
C[C@@H]1CN([C@@H](C)CO)C(=O)c2cc(NC(=O)NC3CCCCC3)ccc2O[C@@H](C)CCCCO[C@H]1CN(C)S(=O)(=O)c1cn(C)cn1	none (no result: Vif inh, FN deposit inh)
Nc1nonc1C(=O)NCCNCc1c(OCc2ccccc2F)ccc2ccccc12	HIV Env fusion 103.1 (no result: FN deposit inh, miR-122 sensor, S100A4 inh HTS, rRNA inh HTS)
CCn1c(SCC(=O)NCC2CCCO2)nc2c([nH]c3ccccc32)c1=O (stereo unspecified)	none (no result: miR-122 sensor)
C[C@@H]1CCCCO[C@H](CN(C)C(=O)C2CCCCC2)[C@H](C)CN([C@H](C)CO)C(=O)c2cc(NC(=O)Nc3ccccc3)ccc2O1	none (no result: Vif inh, FN deposit inh, rRNA inh HTS)
C[C@@H]1CN([C@@H](C)CO)C(=O)c2cc(NC(=O)c3ccccc3)ccc2O[C@@H](C)CCCCO[C@H]1CN(C)C(=O)Nc1cccc2ccccc12	S100A4 inh HTS inconclusive, HIV Env fusion 60[16.7 µM] (no result: Vif inh)
CN(CCCC(=O)Nc1ccc(Br)cc1F)S(=O)(=O)c1ccccc1	rRNA inh HTS -22
Cc1nn(-c2ccccc2)c(C)c1-c1cc(C(=O)N/N=C/c2ccc(O)cc2)[nH]n1	rRNA inh HTS -24 (no result: miR-122 sensor)
O=C(C[C@@H]1CC[C@H]2[C@@H](COC[C@H](O)CN2CCC(F)(F)F)O1)NCC1CCCCC1	none (no result: Vif inh, S100A4 inh HTS)
C[C@@H]1CN([C@@H](C)CO)S(=O)(=O)c2ccc(-c3cccc(C#N)c3)cc2O[C@@H]1CN(C)C(=O)c1ccc(F)cc1	S100A4 inh HTS 131!
CCOc1ccc2nc(SCC(=O)Nc3cccc(S(=O)(=O)NC4=NCCCCC4)c3)[nH]c2c1	rRNA inh HTS -27.2
O=C(CSc1nnc2nnc3ccccc3n12)N1CCOCC1	rRNA inh HTS -24.6 (no result: FN deposit inh, miR-122 sensor)
C[C@@H]1CCCCO[C@H](CN(C)S(C)(=O)=O)[C@@H](C)CN([C@@H](C)CO)C(=O)c2cc(N(C)C)ccc2O1	none (no result: Vif inh, FN deposit inh)
COc1ccc(Nc2nc(N)nc(CSC(=S)N3CCCCC3C)n2)cc1 (stereo unspecified)	rRNA inh HTS -22 (no result: miR-122 sensor)
COc1ccc(CCCC(=O)NCCc2ccccc2)c(C)c1	HIV Env fusion 89.3 (no result: miR-122 sensor)
C[C@H]1CN([C@@H](C)CO)C(=O)c2ccccc2-c2ccccc2CO[C@H]1CN(C)Cc1cccc(F)c1	HIV Env fusion 62[16.7 µM] (no result: Vif inh, miR-122 sensor)
O=C(/C=C/c1ccco1)Nc1cccc(C(=O)Nc2ccccc2C(=O)O)c1	HIV Env fusion 88
Cc1noc(C)c1NC(=O)N(C)C[C@H]1Oc2ccc(NS(=O)(=O)c3cn(C)cn3)cc2CC(=O)N([C@@H](C)CO)C[C@H]1C	none (no result: Vif inh)
O=[N+]([O-])c1ccc(O)c(C2=NNC(c3ccccc3F)C2)c1 (stereo unspecified)	rRNA inh HTS -54
CCOc1ccc(S(=O)(=O)NCc2ccc(C)cc2)c2cccnc12	none (no result: S100A4 inh HTS, HIV Env fusion, rRNA inh HTS)
O=[N+]([O-])c1ccccc1CN1CCN(S(=O)(=O)Cc2ccccc2)CC1	S100A4 inh HTS 105 (no result: Vif inh)
COc1ccc(OC)c(NC(=O)c2ccc(-c3csc(C)n3)cc2)c1	none
O=C(C[C@H]1C=C[C@@H](NC(=O)Nc2cccc(F)c2)[C@@H](CO)O1)NCC1CC1	none (no result: Vif inh, miR-122 sensor)
O=C(O)c1ccc(NC2=C/C(=N/S(=O)(=O)c3cccs3)c3ccccc3C2=O)cc1	none (no result: Vif inh)
CCCc1cc(=O)[nH]c(SCC(=O)Nc2ccc(OC)c(S(=O)(=O)N3CCCCC3)c2)n1	rRNA inh HTS -22
